Laboratory results as given in ChEMBL document CHEMBL1128472, “Reversible inhibitors of the gastric (H+/K+)-ATPase. 5. Substituted 2,4-diaminoquinazolines and thienopyrimidines” (J Med Chem, 1995).

Tests used:
[1] = biological target: Potassium-transporting ATPase (Sus scrofa, UniProt P19156); test: Inhibition of K+ stimulated gastric ATPase activity; type: tissue-based, Stomach
How it was run: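 K+-stimulated ATPase activity measured in a lyophilized gastric vesicle preparation at pH 7; enzyme concentration estimated at around 2 nM from 32P-ATP binding.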

[2] = biological target: T1, Potassium-transporting ATPase (Rattus norvegicus) (UniProt P09626+P18598); test: Inhibition of pentagastrin stimulated gastric acid secretion in anesthetized rat at 10 uM/kg; type: functional; conditions: Stomach; 10 umol/kg
How it was run: (§1)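 Anaesthetized rat with lumen-perfused stomach; acid secretion induced by pentagastrin; compound given intravenously; inhibition of acid output recorded.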

Canis familiaris [3] = test: Histamine-stimulated gastric acid secretion in Heidenhain pouch dog at 4uM/Kg, on oral administration of the compound
Canis familiaris [4] = test: Histamine-stimulated gastric acid secretion in Heidenhain pouch dog at 1uM/Kg, on iv administration of the compound; type: functional, Canis lupus familiaris, Stomach
Rattus norvegicus [5] = test: Inhibition of pentagastrin stimulated gastric acid secretion in anesthetized rat at 10 uM/kg, on iv administration of the compound.; type: functional, Stomach; how it was run: as §1
[6] = biological target: T1, Potassium-transporting ATPase (Rattus norvegicus); test: Inhibition of pentagastrin stimulated gastric acid secretion in anesthetized rat 10 uM/kg, on iv administration of the compound.; type: functional, organism-based; conditions: Stomach; how it was run: as §1
Canis familiaris [7] = test: % inhibition of Histamine-stimulated gastric acid secretion in Heidenhain pouch dog at 4 uM/kg, on peroral administration of the compound.; type: functional, Canis lupus familiaris, Stomach
How it was run: (§2)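 Heidenhain pouch dogs with histamine-stimulated acid secretion; compound given orally as a dry powder in a hard gelatin capsule; inhibition of acid secretion measured.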

Canis familiaris [8] = test: % inhibition of Histamine-stimulated gastric acid secretion in Heidenhain pouch dog 4 uM/kg, on peroral administration of the compound.; type: functional, Canis lupus familiaris, Stomach; how it was run: as §2
Rattus norvegicus [9] = test: Inhibition of pentagastrin stimulated gastric acid secretion in anesthetized rat on iv administration of the compound.; type: functional; conditions: Stomach; how it was run: as §1
Canis familiaris [10] = test: % inhibition of Histamine-stimulated gastric acid secretion in Heidenhain pouch dog 1 uM/kg, on iv administration of the compound.; type: functional, Canis lupus familiaris, Stomach
Canis familiaris [11] = test: % inhibition of Histamine-stimulated gastric acid secretion in Heidenhain pouch dog at1uM/kg, on iv administration of the compound.; type: functional, Canis lupus familiaris, Stomach
[12] = biological target: Potassium-transporting ATPase (Sus scrofa) (UniProt P18434+P19156); test: Inhibition of K+ stimulated gastric ATPase activity at 100 uM[…]; type: tissue-based; conditions: Stomach
Canis familiaris [13] = test: % inhibition of Histamine-stimulated gastric acid secretion in Heidenhain pouch dog at 1 uM/kg, on peroral administration of the compound.; type: functional, Canis lupus familiaris, Stomach; conditions: in the assay text read “on iv administration” for “on peroral administration”

Potassium-transporting ATPase, sequence (P18434 whole entry): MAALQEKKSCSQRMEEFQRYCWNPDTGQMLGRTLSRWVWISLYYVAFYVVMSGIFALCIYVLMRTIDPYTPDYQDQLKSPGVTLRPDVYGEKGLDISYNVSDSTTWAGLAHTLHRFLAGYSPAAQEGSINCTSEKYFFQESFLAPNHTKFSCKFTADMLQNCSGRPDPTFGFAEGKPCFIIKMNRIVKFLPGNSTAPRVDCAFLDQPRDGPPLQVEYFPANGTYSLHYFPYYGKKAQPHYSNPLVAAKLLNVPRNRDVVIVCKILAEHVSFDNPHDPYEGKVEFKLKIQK
Potassium-transporting ATPase, sequence (P19156 whole entry): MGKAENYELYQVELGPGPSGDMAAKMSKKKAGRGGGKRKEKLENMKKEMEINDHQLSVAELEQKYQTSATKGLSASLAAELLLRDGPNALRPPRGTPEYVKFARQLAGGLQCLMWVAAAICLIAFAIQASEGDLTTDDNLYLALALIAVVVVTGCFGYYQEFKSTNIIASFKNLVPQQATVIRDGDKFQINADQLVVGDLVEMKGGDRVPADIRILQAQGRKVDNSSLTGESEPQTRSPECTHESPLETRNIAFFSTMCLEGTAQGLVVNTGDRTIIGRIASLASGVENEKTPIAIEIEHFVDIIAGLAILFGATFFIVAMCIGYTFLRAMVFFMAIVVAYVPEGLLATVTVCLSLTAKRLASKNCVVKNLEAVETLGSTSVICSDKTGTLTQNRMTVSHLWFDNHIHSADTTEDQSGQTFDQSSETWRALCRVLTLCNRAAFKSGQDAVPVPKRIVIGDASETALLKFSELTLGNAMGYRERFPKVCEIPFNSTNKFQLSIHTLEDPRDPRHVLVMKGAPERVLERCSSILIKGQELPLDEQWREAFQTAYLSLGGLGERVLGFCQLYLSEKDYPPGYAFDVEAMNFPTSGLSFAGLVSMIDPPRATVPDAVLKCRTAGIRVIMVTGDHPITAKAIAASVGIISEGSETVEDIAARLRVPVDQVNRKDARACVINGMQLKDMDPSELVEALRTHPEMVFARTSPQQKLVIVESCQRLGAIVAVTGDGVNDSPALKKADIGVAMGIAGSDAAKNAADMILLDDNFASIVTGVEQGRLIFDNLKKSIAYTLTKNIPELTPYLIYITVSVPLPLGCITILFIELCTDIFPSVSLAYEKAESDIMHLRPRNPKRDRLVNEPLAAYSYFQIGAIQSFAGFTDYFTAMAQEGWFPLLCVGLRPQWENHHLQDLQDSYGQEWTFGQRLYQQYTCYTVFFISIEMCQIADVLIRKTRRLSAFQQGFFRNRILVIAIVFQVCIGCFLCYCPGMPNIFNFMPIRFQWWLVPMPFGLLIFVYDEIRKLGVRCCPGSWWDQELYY

## COc1cccc2c(Nc3ccccc3C)nc(N(C)C)nc12
[1]
  IC50: 16000 nM
[2]
  inhibition: 37%

## Cc1cc(F)ccc1Nc1nc(N(C)c2ccccc2)c2cccc(O)c2n1
[1]
  IC50: 170 nM

## Cc1cc(F)ccc1Nc1nc2c(C)cccc2c2c1CCN2c1ccccc1C
[1]
  IC50: 130 nM

## COc1cccc2c(N(C)c3ccccc3C)nc(Nc3ccc(F)cc3C)nc12
[1]
  IC50: 95 nM

## Cc1ccccc1Nc1nc(NCc2ccccc2)nc2ccccc12
[1]
  IC50: 510 nM

## CCCC(=O)c1cnc2c(OC)cccc2c1Nc1ccccc1C
Canis familiaris [3]
  ED50: 1.6 µmol/kg
Canis familiaris [4]
  ED50: 0.26 µmol/kg

## Cc1ccccc1Nc1nc(N(C)c2ccc(F)cc2)c2ccccc2n1
[1]
  IC50: 120 nM
Rattus norvegicus [5]
  Inhibition: 62%

## Cc1cc(F)ccc1Nc1nc(N(C)c2ccccc2)c2cc(OCCCN(C)C)ccc2n1
[1]
  IC50: 1100 nM

## Cc1cc(O)ccc1Nc1nc(N(C)c2ccccc2)c2ccccc2n1
[1]
  IC50: 1070 nM
[6]
  inhibition: 23%

## Cc1ccccc1Nc1nc(N(C)c2ccccc2)c2cc(O)ccc2n1
[1]
  IC50: 24 nM

## COc1cccc2c(Nc3ccccc3C)nc(Nc3ccccc3C)nc12
[1]
  IC50: 2500 nM

## COc1ccc(N(C)c2nc(Nc3ccccc3C)nc3ccccc23)cc1
[1]
  IC50: 34 nM
[2]
  inhibition: 60%
Canis familiaris [7]
  Inhibition: 12%

## COc1cccc2c(Nc3ccccc3C)nc(NCc3ccco3)nc12
[1]
  IC50: 1900 nM

## Cc1cc(F)ccc1Nc1nc(N(C)c2ccccc2)c2cccc(OCCCN(C)C)c2n1
[1]
  IC50: 36 nM
[6]
  inhibition: 68%
Canis familiaris [8]
  Inhibition: 0%

## Cc1cc(F)ccc1Nc1nc(N(C)c2ccccc2)c2cccc(OCCO)c2n1
[1]
  IC50: 100 nM

## Cc1cc(F)ccc1Nc1nc(N(C)c2ccccc2)c2cc(O)ccc2n1
Rattus norvegicus [9]
  ED50: 1.5 µmol/kg
[1]
  IC50: 18 nM
Canis familiaris [8]
  Inhibition: 0%
Canis familiaris [10]
  Inhibition: 97%

## Cc1cc(F)ccc1Nc1nc(N(C)c2ccccc2)c2sccc2n1
[1]
  IC50: 34 nM
Rattus norvegicus [5]
  Inhibition: 49%

## COc1cccc2c(N(C)c3ccccc3C)nc(Nc3ccccc3C)nc12
[1]
  IC50: 100 nM
[6]
  inhibition: 93%

## COc1ccc(Nc2nc(N(C)c3ccccc3)c3ccccc3n2)c(C)c1
[1]
  IC50: 360 nM

## CN(c1ccccc1)c1nc(N(C)c2ccccc2)c2ccccc2n1
Rattus norvegicus [9]
  ED50: 2.81 µmol/kg
[1]
  IC50: 67 nM
Canis familiaris [7]
  Inhibition: 2%
Canis familiaris [11]
  Inhibition: 73%

## Cc1ccccc1Nc1nc(N(C)c2ccccc2C)nc2ccccc12
[1]
  IC50: 2000 nM
[2]
  inhibition: 27%

## Cc1cc(F)ccc1Nc1nc(N(C)c2ccccc2)c2cccc(OCCCN3CCOCC3)c2n1
[1]
  IC50: 50 nM
[6]
  inhibition: 73%
Canis familiaris [8]
  Inhibition: 0%

## Cc1ccccc1Nc1nc(Nc2ccccc2C)c2ccsc2n1
[12]
  inhibition: 27%

## COc1ccc(Nc2nc(N(C)c3ccccc3)c3sccc3n2)c(C)c1
[1]
  IC50: 340 nM

## Cc1ccccc1Nc1nc(N(C)c2ccccc2)c2sccc2n1
[1]
  IC50: 19 nM
Canis familiaris [13]
  Inhibition: 84%
Canis familiaris [7]
  Inhibition: 12%
Rattus norvegicus [5]
  Inhibition: 50%

## COc1cccc2c(N(C)c3ccccc3)nc(Nc3ccc(F)cc3C)nc12
[1]
  IC50: 32 nM
[6]
  inhibition: 94%
Canis familiaris [8]
  Inhibition: 32%
Canis familiaris [10]
  Inhibition: 96%

## CCNc1nc(Nc2ccccc2C)c2ccccc2n1
[1]
  IC50: 1390 nM

## Cc1cc(Cl)ccc1Nc1nc(N(C)c2ccccc2)c2ccccc2n1
[1]
  IC50: 41 nM
[6]
  inhibition: 31%

## Cc1ccccc1Nc1nc(N(C)c2ccccc2)c2cccc(OCCO)c2n1
[1]
  IC50: 35 nM
[6]
  inhibition: 93%
Canis familiaris [8]
  Inhibition: 8%
Canis familiaris [10]
  Inhibition: 73%

## COc1cccc2c(Nc3ccccc3C)nc(NCc3ccccc3)nc12
[1]
  IC50: 2000 nM

## Cc1ccccc1Nc1nc(Nc2ccccc2)c2ccccc2n1
[1]
  IC50: 940 nM

## CN(c1ccccc1)c1nc(N(C)c2ccccc2)c2ccsc2n1
[1]
  IC50: 1300 nM
Rattus norvegicus [5]
  Inhibition: 14%

## Cc1ccccc1Nc1nc(N(C)c2ccccc2C)c2ccccc2n1
[1]
  IC50: 46 nM
[2]
  inhibition: 90%

## COc1cccc2c(N(C)c3ccccc3)nc(N)nc12
[1]
  IC50: 1200 nM
[2]
  inhibition: 13%

## CCN(c1ccccc1)c1nc(Nc2ccccc2C)nc2ccccc12
[1]
  IC50: 320 nM
[2]
  inhibition: 59%
